{"source": "ChEMBL document CHEMBL4706633", "about": "“Design, Synthesis, and Biological Evaluation of a Series of Oxazolone Carboxamides as a Novel Class of Acid Ceramidase Inhibitors” (J Med Chem, 2020)", "key": {"[1]": {"target": "T1, N-acylethanolamine-hydrolyzing acid amidase (Homo sapiens) (UniProt Q02083)", "T1 sequence (whole entry)": "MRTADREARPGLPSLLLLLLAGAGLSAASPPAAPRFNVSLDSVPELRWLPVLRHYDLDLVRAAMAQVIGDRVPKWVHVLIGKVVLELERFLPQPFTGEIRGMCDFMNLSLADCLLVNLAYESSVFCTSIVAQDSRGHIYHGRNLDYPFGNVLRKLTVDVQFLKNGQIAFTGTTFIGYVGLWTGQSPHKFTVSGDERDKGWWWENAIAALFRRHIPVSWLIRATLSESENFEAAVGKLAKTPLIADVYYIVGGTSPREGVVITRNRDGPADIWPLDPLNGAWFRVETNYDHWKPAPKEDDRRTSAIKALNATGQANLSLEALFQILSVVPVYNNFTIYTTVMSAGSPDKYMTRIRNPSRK", "assay": "Inhibition of human NAAA up to 125 uM", "conditions": "dose microM <=125"}, "[2]": {"assay": "Oral bioavailability in C57BL/6 mouse at 10 mg/kg measured up to 4 hrs by LC/MS-MS analysis", "assay_type": "ADME, organism-based", "conditions": "in vivo", "in_short": "(§1)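 C57BL/6 mice were dosed intravenously at 3 mg/kg or orally at 10 mg/kg. Plasma PK parameters were derived per route: clearance, Vdss and t1/2 after i.v. dosing, and tmax, Cmax, t1/2 and AUC after oral dosing. Oral bioavailability F was estimated from the oral and i.v. exposures.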"}, "[3]": {"assay": "Elimination half life in C57BL/6 mouse at 3 mg/kg, iv measured up to 4 hrs by LC/MS-MS analysis", "assay_type": "ADME, organism-based", "conditions": "in vivo", "in_short": "as §1"}, "[4]": {"tested_on": "SH-SY5Y", "assay": "Effect on HexCer (d18:1/16:0) levels in human SH-SY5Y cells at 10 uM incubated for 1 to 6 hrs by LC-MS analysis", "assay_type": "functional, cell-based", "conditions": "time 1-6 hrs", "in_short": "(§2)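 SH-SY5Y neuroblastoma cultures were treated at 10 μM for 1, 3 or 6 h. Intracellular sphingolipids (Cer, So, SM, HexCer) were then identified and quantified by LC/MS.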"}, "[5]": {"assay": "AUC in C57BL/6 mouse at 10 mg/kg, po measured up to 4 hrs by LC/MS-MS analysis", "assay_type": "ADME, organism-based", "design": "route oral, dose 10 mg/kg, time <=4", "conditions": "in vivo", "in_short": "as §1"}, "[6]": {"target": "T2, Acid ceramidase (Homo sapiens) (UniProt Q13510)", "T2 sequence (whole entry)": "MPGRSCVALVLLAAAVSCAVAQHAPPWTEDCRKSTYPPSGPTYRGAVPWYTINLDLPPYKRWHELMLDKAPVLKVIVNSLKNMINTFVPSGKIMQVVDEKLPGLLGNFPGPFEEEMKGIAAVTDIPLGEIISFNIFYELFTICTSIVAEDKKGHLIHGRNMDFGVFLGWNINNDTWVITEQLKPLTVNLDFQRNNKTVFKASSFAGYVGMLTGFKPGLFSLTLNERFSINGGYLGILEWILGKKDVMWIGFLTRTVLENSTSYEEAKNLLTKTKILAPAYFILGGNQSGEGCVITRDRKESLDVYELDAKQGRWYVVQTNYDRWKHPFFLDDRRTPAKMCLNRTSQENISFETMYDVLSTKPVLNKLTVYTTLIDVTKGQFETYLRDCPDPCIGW", "assay": "Inhibition of acid ceramidase in human SH-SY5Y cells assessed as intracellular accumulation of Cer (d18:1/16:0) at 1 to 10 uM incubated for 3 hrs by LC-MS analysis", "assay_type": "cell-based", "conditions": "dose 1-10 µM", "in_short": "(§3)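 SH-SY5Y human neuroblastoma cells were exposed for 3 h at 1, 2.5, 5 or 10 μM. Cellular sphingolipids (Cer species, So, SM, HexCer) were quantified by LC/MS. Data are means ± SEM of at least six determinations, with experiments repeated twice. Significance was taken at p < 0.05.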"}, "[7]": {"target": "T2, Acid ceramidase (Homo sapiens)", "assay": "Inhibition of acid ceramidase in human SH-SY5Y cells assessed as reduction in sphingolipid levels at 10 uM incubated for 1 to 6 hrs by LC-MS analysis", "assay_type": "cell-based", "conditions": "time 1-6 hrs, TDE = time-dependent effect", "in_short": "as §2"}, "[8]": {"assay": "Half life in mouse plasma at 2 uM by LC/MS-MS analysis", "assay_type": "ADME, cell-free", "in_short": "(§4)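 Kinetic aqueous solubility was measured in PBS, pH 7.4. Metabolic stability was measured as t1/2 in mouse plasma and mouse liver microsomes, with microsomal data also given as % compound remaining at 1 h. Values are means of at least two independent experiments, each in two technical replicates.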"}, "[9]": {"tested_on": "SH-SY5Y", "assay": "Effect on SM (d18:1/16:0) levels in human SH-SY5Y cells at 10 uM incubated for 1 to 6 hrs by LC-MS analysis", "assay_type": "functional, cell-based", "conditions": "time 1-6 hrs", "in_short": "as §2"}, "[10]": {"target": "T2, Acid ceramidase (Homo sapiens)", "assay": "Inhibition of acid ceramidase in human SH-SY5Y cells assessed as reduction in sphingolipid levels at 1 to 10 uM incubated for 3 hrs by LC-MS analysis", "assay_type": "cell-based", "conditions": "dose 1-10 µM", "in_short": "as §3"}, "[11]": {"target": "T2, Acid ceramidase (Homo sapiens)", "assay": "Irreversible covalent inhibition of human acid ceramidase using N-lauroyl ceramide incubated for 1 hr by LC/MS analysis"}, "[12]": {"target": "T2, Acid ceramidase (Homo sapiens)", "assay": "Inhibition of acid ceramidase in human SH-SY5Y cells assessed as intracellular accumulation of Cer (d18:0/16:0) at 10 uM incubated for 1 to 6 hrs by LC-MS analysis", "assay_type": "cell-based", "conditions": "time 1-6 hrs", "in_short": "as §2"}, "[13]": {"tested_on": "SH-SY5Y", "assay": "Effect on HexCer (d18:1/16:0) levels in human SH-SY5Y cells at 1 to 10 uM incubated for 3 hrs by LC-MS analysis", "assay_type": "functional, cell-based", "conditions": "dose 1-10 µM", "in_short": "as §3"}, "[14]": {"target": "T2, Acid ceramidase (Homo sapiens)", "assay": "Inhibition of acid ceramidase in human SH-SY5Y cells assessed as intracellular accumulation of Cer (d18:0/16:0) at 1 to 10 uM incubated for 3 hrs by LC-MS analysis", "assay_type": "cell-based", "conditions": "dose 1-10 µM", "in_short": "as §3"}, "[15]": {"assay": "Kinetic solubility in pH 7.4 PBS buffer at 250 uM incubated for 1 hr by UPLC/MS analysis", "assay_type": "physicochemical", "conditions": "read-out: Kinetic_solubility", "in_short": "as §4"}, "[16]": {"assay": "Tmax in C57BL/6 mouse at 10 mg/kg, po measured up to 4 hrs by LC/MS-MS analysis", "assay_type": "ADME, organism-based", "conditions": "in vivo", "in_short": "as §1"}, "[17]": {"assay": "Stability in mouse liver microsomes at 4.6 uM in presence of NADPH after 60 mins by LC/MS-MS analysis", "assay_type": "ADME, Microsome", "conditions": "read-out: Stabilty", "in_short": "as §4"}, "[18]": {"assay": "Elimination half life in C57BL/6 mouse at 10 mg/kg, po measured up to 4 hrs by LC/MS-MS analysis", "assay_type": "ADME, organism-based", "conditions": "in vivo", "in_short": "as §1"}, "[19]": {"target": "T2, Acid ceramidase (Homo sapiens)", "assay": "Inhibition of acid ceramidase in human SH-SY5Y cells assessed as reduction in sphingosine level at 1 to 10 uM incubated for 3 hrs by LC-MS analysis", "assay_type": "cell-based", "conditions": "dose 1-10 µM", "in_short": "as §3"}, "[20]": {"assay": "Volume of distribution at steady state in C57BL/6 mouse at 10 mg/kg, po measured up to 4 hrs by LC/MS-MS analysis", "assay_type": "ADME, organism-based", "conditions": "in vivo"}, "[21]": {"target": "T2, Acid ceramidase (Homo sapiens)", "assay": "Inhibition of acid ceramidase in human SH-SY5Y cells assessed as reduction in sphingosine level at 10 uM incubated for 1 to 6 hrs by LC-MS analysis", "assay_type": "cell-based", "conditions": "time 1-6 hrs", "in_short": "as §2"}, "[22]": {"target": "T2, Acid ceramidase (Homo sapiens)", "assay": "Inhibition of acid ceramidase in human SH-SY5Y cells assessed as intracellular accumulation of Cer (d18:1/16:0) at 10 uM incubated for 1 to 6 hrs by LC-MS analysis", "assay_type": "cell-based", "conditions": "time 1-6 hrs", "in_short": "as §2"}, "[23]": {"assay": "Clearance in C57BL/6 mouse at 10 mg/kg, po measured up to 4 hrs by LC/MS-MS analysis", "assay_type": "ADME, organism-based", "conditions": "in vivo"}, "[24]": {"assay": "AUC in C57BL/6 mouse at 3 mg/kg, iv measured up to 4 hrs by LC/MS-MS analysis", "assay_type": "ADME, organism-based", "design": "route intravenous, dose 3 mg/kg, time <=4", "conditions": "in vivo"}, "[25]": {"assay": "Volume of distribution at steady state in C57BL/6 mouse at 3 mg/kg, iv measured up to 4 hrs by LC/MS-MS analysis", "assay_type": "ADME, organism-based", "conditions": "in vivo", "in_short": "as §1"}, "[26]": {"assay": "Half life in mouse liver microsomes at 4.6 uM in presence of NADPH by LC/MS-MS analysis", "assay_type": "ADME, Microsome", "in_short": "as §4"}, "[27]": {"tested_on": "SH-SY5Y", "assay": "Effect on SM (d18:1/16:0) levels in human SH-SY5Y cells at 1 to 10 uM incubated for 3 hrs by LC-MS analysis", "assay_type": "functional, cell-based", "conditions": "dose 1-10 µM", "in_short": "as §3"}, "[28]": {"target": "T3, Acid ceramidase (Homo sapiens, UniProt Q13510)", "T3 sequence (Q13510 whole entry)": "T2 sequence (whole entry)", "assay": "Inhibition of human acid ceramidase using Rbm14-12 fluorogenic substrate incubated for 1 hr by fluorescence assay", "conditions": "read-out: IC50"}, "[29]": {"assay": "Cmax in C57BL/6 mouse at 10 mg/kg, po measured up to 4 hrs by LC/MS-MS analysis", "assay_type": "ADME, organism-based", "design": "route oral, dose 10 mg/kg, time <=4", "conditions": "in vivo", "in_short": "as §1"}}, "note": "Calls of active or inactive are those of the source. No cut-off for these calls is given here."}
{"molecule": "CCCCCNC(=O)n1cc(-c2ccc(F)cc2C2CCN(C)CC2)oc1=O", "values": [{"measurement": "inhibition", "setting": "[1]", "result": "inactive"}, {"measurement": "F", "setting": "[2]", "result": 40, "unit": "%"}, {"measurement": "beta t1/2", "setting": "[3]", "result": 1.98, "unit": "h"}, {"measurement": "Activity", "setting": "[4]", "result": "inactive"}, {"measurement": "AUC", "setting": "[5]", "result": 42525, "unit": "ng·min/mL"}, {"measurement": "inhibition", "setting": "[6]", "result": "Dose-dependent effect"}, {"measurement": "inhibition", "setting": "[7]", "result": "Tde"}, {"measurement": "t1/2", "setting": "[8]", "result": 1.83, "unit": "h"}, {"measurement": "Activity", "setting": "[9]", "result": "inactive"}, {"measurement": "inhibition", "setting": "[10]", "result": "Dose-dependent effect"}, {"measurement": "inhibition", "setting": "[11]", "result": "Active"}, {"measurement": "inhibition", "setting": "[12]", "result": "Active"}, {"measurement": "Activity", "setting": "[13]", "result": "inactive"}, {"measurement": "inhibition", "setting": "[14]", "result": "Dose-dependent effect"}, {"measurement": "solubility kinetic at 1 h, 250 µM", "setting": "[15]", "result": "> 250", "unit": "µM"}, {"measurement": "Tmax", "setting": "[16]", "result": 0.5, "unit": "h"}, {"measurement": "remaining at 1 h, 4.6 µM", "setting": "[17]", "result": 74, "unit": "%"}, {"measurement": "beta t1/2", "setting": "[18]", "result": 2.45, "unit": "h"}, {"measurement": "inhibition", "setting": "[19]", "result": "Dose-dependent effect"}, {"measurement": "Vdss", "setting": "[20]", "result": 32.877, "unit": "L/kg"}, {"measurement": "inhibition", "setting": "[21]", "result": "Active"}, {"measurement": "inhibition", "setting": "[22]", "result": "Active"}, {"measurement": "CL/F", "setting": "[23]", "result": 155, "unit": "mL/min/kg"}, {"measurement": "AUC", "setting": "[24]", "result": 31978, "unit": "ng·min/mL"}, {"measurement": "Vdss", "setting": "[25]", "result": 12.426, "unit": "L/kg"}, {"measurement": "t1/2", "setting": "[26]", "result": "> 1", "unit": "h"}, {"measurement": "Activity", "setting": "[27]", "result": "inactive"}, {"measurement": "IC50", "setting": "[28]", "result": 129, "unit": "nM"}, {"measurement": "Cmax", "setting": "[29]", "result": 278, "unit": "ng/mL"}]}
